High-throughput results: PubChem, several laboratories
PAFAH1B3 FP inh: PAFAH1B3 (human) inhibition. Q15102. inhibition, % at 3.39 µM. hit rate 0.28% among 340,000. recombinant PAFAH1B3, FP-rhodamine probe, fluorescence polarization. AID 492972;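 active = inhibition above the screen-wide average of all tested compounds plus 3 SD, cut at about 25% in these data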;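 note: 0% = enzyme with DMSO only and 100% = wells lacking PAFAH1B3 protein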
Target sequence (Q15102 whole entry, looked up): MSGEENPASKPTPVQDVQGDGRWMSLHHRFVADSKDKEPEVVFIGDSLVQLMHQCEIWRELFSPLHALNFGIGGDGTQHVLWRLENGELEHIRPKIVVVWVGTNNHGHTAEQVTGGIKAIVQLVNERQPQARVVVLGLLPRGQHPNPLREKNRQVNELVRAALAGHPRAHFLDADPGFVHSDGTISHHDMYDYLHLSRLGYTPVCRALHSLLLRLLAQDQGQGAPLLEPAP
pPAFAH FP inh: inhibitors of human plasma PAF acetylhydrolase (pPAFAH); Q13093; recombinant pPAFAH, FP-rhodamine probe fluorescence polarization; inhibition, % at 3.39 µM; hit rate 1.5% among 330,000;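 active = inhibition above the mean inhibition across the screen plus 3 SD, cut at about 25% in these data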;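 note: inhibitors block binding of the rhodamine activity-based probe so polarization drops; 0% = enzyme with DMSO and 100% = wells lacking pPAFAH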
Target sequence (Q13093 whole entry, looked up): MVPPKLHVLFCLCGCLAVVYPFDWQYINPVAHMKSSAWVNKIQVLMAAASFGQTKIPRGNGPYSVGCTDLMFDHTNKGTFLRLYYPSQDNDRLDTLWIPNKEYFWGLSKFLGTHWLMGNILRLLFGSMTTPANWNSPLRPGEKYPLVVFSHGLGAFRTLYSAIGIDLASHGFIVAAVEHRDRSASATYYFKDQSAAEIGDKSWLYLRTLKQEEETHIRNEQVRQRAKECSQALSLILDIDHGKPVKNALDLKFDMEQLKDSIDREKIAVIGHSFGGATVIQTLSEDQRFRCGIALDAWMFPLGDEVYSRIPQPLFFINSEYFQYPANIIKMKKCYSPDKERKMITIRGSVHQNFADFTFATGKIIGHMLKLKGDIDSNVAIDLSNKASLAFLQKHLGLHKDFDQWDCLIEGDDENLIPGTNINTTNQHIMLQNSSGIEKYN
PAFAH1B2 FP inh: inhibitors of human PAFAH1B2; P68402; recombinant PAFAH1B2, FP-rhodamine activity probe, fluorescence polarization; inhibition, % at 3.39 µM; hit rate 1.2% among 340,000;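 active = inhibition above the mean of all tested compounds plus 3 SD, cut at about 24% in these data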;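 note: 0% = enzyme with DMSO and 100% = wells lacking PAFAH1B2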
PAFAH2 FP inh: inhibitors of human PAFAH2; recombinant PAFAH2, FP-rhodamine activity probe, fluorescence polarization; inhibition, % at 3.39 µM; hit rate 0.99% among 340,000;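 active = inhibition above the mean over all tested compounds plus 3 SD, cut at about 30% in these data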;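 note: inhibitors block probe labeling of enzyme so polarization drops; 0% = enzyme with DMSO and 100% = wells lacking PAFAH2 protein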
Apaf1 inhib: human Apaf-1 inhibition | reconstituted apoptosome caspase-3 activity, DEVD-Rh110 fluorescence | inhibition, % at 20 µM | AID 489030 | hit rate 0.71% among 330,000; active = inhibition of at least 40% at 20 µM;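 note: plate controls were DMSO wells for no effect and DEVD-CHO caspase inhibitor wells for full effect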
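Material: cell-free apoptosome with Apaf-1, procaspase-3 and caspase-9; Buffer or medium: Hepes pH 7.5 with detergent and BSA; Reagent: cytochrome c trigger plus (Z-DEVD)2-Rh110 caspase-3 substrate; Times: compound with Apaf-1, dATP, procaspase-3 30 min, then 50 min reaction, room temperature; Technique: Rh110 fluorescence intensity.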
PREPL inhibitor: human PREPL enzyme inhibition; AID 2751; hit rate 0.68% among 320,000; inhibition, % at 5.96 µM; recombinant PREPL, fluorescence polarization activity-based probe; in the data active = inhibition above about 43%;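 note: 0% = enzyme with DMSO and 100% = wells lacking enzyme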
An asterisk follows results filed as active. An excerpt weighted towards active compounds, which were near 3.5% of everything screened.

What do the screens show for `CC1(C)Oc2ccccc2OC1(O)c1ccc2ccccc2n1` (centres undefined)?
PAFAH1B3 FP inh: 9; pPAFAH FP inh: 0; PAFAH1B2 FP inh: 0; PAFAH2 FP inh: 5; Apaf1 inhib: 8; PREPL inhibitor: 2

How did CC(=O)Nc1ccc(N/C=C/C(=O)c2ccco2)cc1 do in these assays?
PAFAH1B3 FP inh: -4; pPAFAH FP inh: 3; PAFAH1B2 FP inh: 3; PAFAH2 FP inh: -4; Apaf1 inhib: 5; PREPL inhibitor: 4

Results for Cc1cccc(NC2=C/C(=N/S(=O)(=O)c3cccs3)c3ccccc3C2=O)c1 ?
PAFAH1B3 FP inh: 64*; pPAFAH FP inh: 22; PAFAH1B2 FP inh: 23; PAFAH2 FP inh: 14; PREPL inhibitor: 3

How did CC(C)CN(C(=O)Cn1ccccc1=O)C1CCS(=O)(=O)C1 (centres undefined) do in these assays?
PAFAH1B3 FP inh: 0; pPAFAH FP inh: -1; PAFAH1B2 FP inh: 1; PAFAH2 FP inh: -4; Apaf1 inhib: -10; PREPL inhibitor: 9

Results for COc1ccccc1CNc1ccc(N2CCCCC2)cc1 ?
PAFAH1B3 FP inh: 8; pPAFAH FP inh: 27*; PAFAH1B2 FP inh: 7; PAFAH2 FP inh: 4; Apaf1 inhib: -14; PREPL inhibitor: 20

How did CN(C)c1ccc(N=Cc2ccco2)cc1 do in these assays?
PAFAH1B3 FP inh: 6; pPAFAH FP inh: 28*; PAFAH1B2 FP inh: 7; PAFAH2 FP inh: 2; Apaf1 inhib: 16; PREPL inhibitor: 31

What do the screens show for `Cc1[nH]n(C(N)=S)c(=O)c1C(c1ccccc1)C(C#N)C#N` (centres undefined)?
PAFAH1B3 FP inh: -4; pPAFAH FP inh: -10; PAFAH1B2 FP inh: 0; PAFAH2 FP inh: 2; Apaf1 inhib: 4; PREPL inhibitor: 3

How did COc1cc(/C=C/c2ccc3c(Br)cc(Br)c(O)c3n2)ccc1O do in these assays?
PAFAH1B3 FP inh: 22; pPAFAH FP inh: 34*; PAFAH1B2 FP inh: 6; PAFAH2 FP inh: 6; PREPL inhibitor: 18

What do the screens show for `O=C1N/C(=N\S(=O)(=O)Cc2ccccc2)S/C1=C/c1cc([N+](=O)[O-])ccc1O`?
PAFAH1B3 FP inh: 39*; pPAFAH FP inh: 32*; PAFAH1B2 FP inh: 29*; PAFAH2 FP inh: 12; Apaf1 inhib: -10; PREPL inhibitor: 2

What do the screens show for `COc1ccc(C2=NS(=O)(=O)N(C)C(C(=O)NC3CCCC3)=C2)cc1OC`?
PAFAH1B3 FP inh: 3; pPAFAH FP inh: 1; PAFAH1B2 FP inh: 0; PAFAH2 FP inh: -4; Apaf1 inhib: 4; PREPL inhibitor: -14

What do the screens show for `O=c1[nH]c(CSc2nc3ccccc3s2)nc2ccccc12`?
PAFAH1B3 FP inh: 3; pPAFAH FP inh: -1; PAFAH1B2 FP inh: 31*; PAFAH2 FP inh: -1; Apaf1 inhib: -10; PREPL inhibitor: -30

What do the screens show for `Cc1nnc(SCC(=O)Nc2nc(-c3ccc(F)cc3)cs2)[nH]c1=O`?
PAFAH1B3 FP inh: 5; pPAFAH FP inh: 6; PAFAH1B2 FP inh: 30*; PAFAH2 FP inh: 2; Apaf1 inhib: 8; PREPL inhibitor: -1

Results for COc1cc(OC)c(C2Nc3cccc4cccc(c34)N2)c(OC)c1 ?
PAFAH1B3 FP inh: 15; PAFAH1B2 FP inh: 2; PAFAH2 FP inh: 12; Apaf1 inhib: 39

Results for Cc1ccc(S(=O)(=O)N2CCCCC2)cc1NC(=O)CSc1nnc(C2CC2)n1N ?
PAFAH1B3 FP inh: 10; pPAFAH FP inh: -3; PAFAH1B2 FP inh: 5; PAFAH2 FP inh: 4; Apaf1 inhib: 8; PREPL inhibitor: 10

What do the screens show for `Cc1cc(C)nc(SCc2ccc(Br)cc2)n1`?
PAFAH1B3 FP inh: 14; pPAFAH FP inh: 5; PAFAH1B2 FP inh: 7; PAFAH2 FP inh: 7; Apaf1 inhib: 6; PREPL inhibitor: 4

How did COc1ccc(CCNC(=O)Cn2cnc3scc(-c4ccccc4)c3c2=O)cc1OC do in these assays?
PAFAH1B3 FP inh: 9; pPAFAH FP inh: -2; PAFAH1B2 FP inh: 4; PAFAH2 FP inh: -2; Apaf1 inhib: 5; PREPL inhibitor: 7

What do the screens show for `Nc1ccc(-c2c3ccc(=O)cc-3oc3cc(O)ccc23)cc1C(=O)O`?
PAFAH1B3 FP inh: 19; pPAFAH FP inh: 19; PAFAH1B2 FP inh: 14; PAFAH2 FP inh: 12; Apaf1 inhib: 17; PREPL inhibitor: 8

Results for COc1cccc2c1C(=O)c1c(O)c3c(c(O)c1C2=O)C[C@](O)(C(C)=O)C[C@H]3O[C@@H]1C[C@@H](N)[C@@H](O)[C@@H](C)O1 ?
PAFAH1B3 FP inh: 43*; pPAFAH FP inh: 57*; PAFAH1B2 FP inh: 49*; PAFAH2 FP inh: 51*; Apaf1 inhib: 21; PREPL inhibitor: 26

Results for CCC1Oc2ccccc2N(CC(=O)NCC2CCCO2)C1=O (centres undefined) ?
PAFAH1B3 FP inh: 2; pPAFAH FP inh: 0; PAFAH1B2 FP inh: -3; PAFAH2 FP inh: 7; Apaf1 inhib: -2; PREPL inhibitor: -8

Results for Cc1c(C(=O)OCCOc2ccc(Br)cc2)sc(=S)n1C ?
PAFAH1B3 FP inh: 3; pPAFAH FP inh: -1; PAFAH1B2 FP inh: 28*; PAFAH2 FP inh: 3; Apaf1 inhib: 20; PREPL inhibitor: 13

How did Cc1c(NC(=O)C(C)N2C(=O)NC3(CCC(C)CC3)C2=O)c(=O)n(-c2ccccc2)n1C (centres undefined) do in these assays?
PAFAH1B3 FP inh: 12; pPAFAH FP inh: -5; PAFAH1B2 FP inh: -3; PAFAH2 FP inh: 3; Apaf1 inhib: 0; PREPL inhibitor: 8

How did O=C(NC(=S)Nc1cc([N+](=O)[O-])ccc1O)c1ccc2c(c1)OCO2 do in these assays?
PAFAH1B3 FP inh: 21; pPAFAH FP inh: 29*; PAFAH1B2 FP inh: 18; PAFAH2 FP inh: 14; Apaf1 inhib: 8; PREPL inhibitor: 10

Results for O=C(COC(=O)CNC(=O)c1ccc(F)cc1)Nc1cccc(S(=O)(=O)N2CCCC2)c1 ?
PAFAH1B3 FP inh: 12; pPAFAH FP inh: 7; PAFAH1B2 FP inh: 6; PAFAH2 FP inh: 5; Apaf1 inhib: 2; PREPL inhibitor: 6

How did CCOc1ccc(S(=O)(=O)NCc2ccccn2)c(C)c1C do in these assays?
PAFAH1B3 FP inh: 6; pPAFAH FP inh: 1; PAFAH1B2 FP inh: 3; PAFAH2 FP inh: 4; Apaf1 inhib: -5; PREPL inhibitor: -7

Results for CCCSc1nnc(NC(=O)CSc2sc3c(O)cc(=O)[nH]c3c2C#N)s1 ?
PAFAH1B3 FP inh: 15; pPAFAH FP inh: 43*; PAFAH1B2 FP inh: 16; PAFAH2 FP inh: 37*; Apaf1 inhib: 14; PREPL inhibitor: 40

How did CCN(C[C@H]1N[C@@](CC)(C(=O)OC)[C@H]2C(=O)N(C)C(=O)[C@@H]12)C(=O)COc1ccccc1 do in these assays?
PAFAH1B3 FP inh: 6; pPAFAH FP inh: -6; PAFAH1B2 FP inh: 6; PAFAH2 FP inh: 10; Apaf1 inhib: -16; PREPL inhibitor: 16

How did COc1ccc(S(=O)(=O)N2CCN(C(=S)NCCc3ccccc3)CC2)cc1 do in these assays?
PAFAH1B3 FP inh: 3; pPAFAH FP inh: -4; PAFAH1B2 FP inh: 27*; PAFAH2 FP inh: 1; Apaf1 inhib: 13; PREPL inhibitor: -5

How did CCOC(=O)c1ccc2c(c1)C1C=CCC1C(C(=O)OCC)N2 (centres undefined) do in these assays?
PAFAH1B3 FP inh: 15; pPAFAH FP inh: 28*; PAFAH1B2 FP inh: 3; PAFAH2 FP inh: 10; Apaf1 inhib: 12; PREPL inhibitor: 14
